MIC data for 23 compounds are collected here from ChEMBL document CHEMBL3098047, “Design, synthesis and structure-activity relationships of substituted oxazole-benzamide antibacterial inhibitors of FtsZ” (Bioorg Med Chem Lett, 2014).

≈ marks a conversion by molar mass, not a printed value.

The test system of the first assay is Staphylococcus aureus. Nature of the assay: Antibacterial activity against Staphylococcus aureus harboring FtsZ G196A mutant by broth microdilution method. The format is functional. The procedure, abridged:
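S. aureus ATCC 29213 derivative with G196A substitution in FtsZ; MIC by broth microdilution following CLSI guidelines; reported in µg/mL.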
(In general: Broth dilution looks for growth in wells or tubes with falling amounts of substance.)
As for `NC(=O)c1c(F)ccc(OCc2nc(-c3ccc(Cl)cc3)c(Br)o2)c1F`, the MIC came to 2 µg/mL (≈ 4.51 µM).
Regarding `NC(=O)c1c(F)ccc(OCc2nc(-c3ccccc3)co2)c1F`, the MIC was over 64 µg/mL.
The same measure, in the same setting: to `COc1ccc(-c2nc(COc3ccc(F)c(C(N)=O)c3F)oc2-c2ccccc2)cc1` belongs over 64 µg/mL; to `NC(=O)c1c(F)ccc(OCc2nc(-c3ccc(Cl)cc3)c([N+](=O)[O-])o2)c1F`, over 64 µg/mL; to `NC(=O)c1c(F)ccc(O[C@H](CO)c2nc(-c3ccc(C(F)(F)F)cc3)c(Br)o2)c1F`, 4 µg/mL (≈ 7.89 µM).
Same read-out and setting: to `NC(=O)c1c(F)ccc(OCc2nc(-c3ccc(OC(F)(F)F)cc3)c(C(F)(F)F)o2)c1F` belongs over 64 µg/mL.
The compound `COc1ccc(-c2nc(COc3ccc(F)c(C(N)=O)c3F)oc2C2CC2)cc1` had an MIC of over 64 µg/mL.
In turn, `NC(=O)c1c(F)ccc(OCc2nc(-c3ccc(Cl)cc3)c(CO)o2)c1F` yielded an MIC of over 64 µg/mL.
The same measure, in the same setting: the value for `N#Cc1oc(COc2ccc(F)c(C(N)=O)c2F)nc1-c1ccc(C(F)(F)F)cc1` was over 64 µg/mL; that for `NC(=O)c1c(F)ccc(OCc2nc(-c3ccc(OC(F)(F)F)cc3)c(I)o2)c1F` was over 64 µg/mL; that for `NC(=O)c1c(F)ccc(OCc2nc(-c3ccc(OC(F)(F)F)cc3)c(Br)o2)c1F` was 2 µg/mL (≈ 4.06 µM).
Still for that read-out and setting: the value for `CCOc1oc(COc2ccc(F)c(C(N)=O)c2F)nc1-c1ccc(Cl)cc1` was over 64 µg/mL.
On the same count and under the same terms, the value for `NC(=O)c1c(F)ccc(OCc2nc(-c3ccc(O)cc3)co2)c1F` was over 64 µg/mL.
As for `COc1ccc(-c2coc(COc3ccc(F)c(C(N)=O)c3F)n2)cc1`, the MIC is over 64 µg/mL.

The target in the next assay is T1, Cell division protein FtsZ (Staphylococcus aureus) (UniProt P0A031).
T1 sequence (whole entry): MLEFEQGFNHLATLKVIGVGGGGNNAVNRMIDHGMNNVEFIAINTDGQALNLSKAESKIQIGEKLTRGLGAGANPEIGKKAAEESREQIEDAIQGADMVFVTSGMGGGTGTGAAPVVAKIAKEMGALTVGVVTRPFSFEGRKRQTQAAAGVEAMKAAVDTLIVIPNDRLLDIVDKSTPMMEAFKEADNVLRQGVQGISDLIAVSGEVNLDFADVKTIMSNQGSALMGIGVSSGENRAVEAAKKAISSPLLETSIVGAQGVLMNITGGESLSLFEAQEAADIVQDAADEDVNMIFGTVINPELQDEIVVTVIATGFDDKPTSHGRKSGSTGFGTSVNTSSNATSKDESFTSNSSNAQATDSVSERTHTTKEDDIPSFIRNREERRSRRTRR
Nature of the assay: Inhibition of Staphylococcus aureus ATCC 29213 FtsZ-mediated cell division phenotype. In short, it runs like this:
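S. aureus ATCC 29213 cell division inhibition assay run alongside MIC testing; value is the lowest concentration at which an inhibition of cell division phenotype was seen (µg/mL).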
For the compound `Cc1nnc(CC(Oc2ccc(F)c(C(N)=O)c2F)c2nc(-c3ccc(C(F)(F)F)cc3)c(Br)o2)o1` (racemic), the MIC stood at 16 µg/mL (≈ 27.9 µM).
Still for that read-out and setting: the value for `COc1ccc(-c2nc(COc3ccc(F)c(C(N)=O)c3F)oc2-c2cncs2)cc1` was 2 µg/mL (≈ 4.51 µM); that for `NC(=O)c1c(F)ccc(OC(CO)c2nc(-c3ccc(Cl)cc3)c(Br)o2)c1F` (racemic) was 0.25 µg/mL (≈ 0.528 µM).
Still for that read-out and setting: to `CCC(Oc1ccc(F)c(C(N)=O)c1F)c1nc(-c2ccc(Cl)cc2)c(Br)o1` (racemic) belongs 1 µg/mL (≈ 2.12 µM); to `NC(=O)c1c(F)ccc(OCc2nc(-c3ccc(Cl)cc3)c(Br)o2)c1F`, 0.03 µg/mL (≈ 0.0676 µM).
`NC(=O)c1c(F)ccc(OCc2nc(-c3ccccc3)co2)c1F` displayed an MIC of 16 µg/mL (≈ 48.4 µM).
Still for that read-out and setting: the value for `COc1ccc(-c2nc(COc3ccc(F)c(C(N)=O)c3F)oc2-c2ccccc2)cc1` was 0.12 µg/mL (≈ 0.275 µM); that for `NC(=O)c1c(F)ccc(OCc2nc(-c3ccc(Cl)cc3)c([N+](=O)[O-])o2)c1F` was over 64 µg/mL; that for `NC(=O)c1c(F)ccc(O[C@H](CO)c2nc(-c3ccc(C(F)(F)F)cc3)c(Br)o2)c1F` was 0.25 µg/mL (≈ 0.493 µM).
Still for that read-out and setting: the value for `NC(=O)c1c(F)ccc(OCc2nc(-c3ccc(OC(F)(F)F)cc3)c(C(F)(F)F)o2)c1F` was 0.5 µg/mL (≈ 1.04 µM); that for `COc1ccc(-c2nc(COc3ccc(F)c(C(N)=O)c3F)oc2C2CC2)cc1` was 0.12 µg/mL (≈ 0.3 µM); that for `NC(=O)c1c(F)ccc(OCc2nc(-c3ccc(Cl)cc3)c(CO)o2)c1F` was 8 µg/mL (≈ 20.3 µM).
Consider `N#Cc1oc(COc2ccc(F)c(C(N)=O)c2F)nc1-c1ccc(C(F)(F)F)cc1`, for which the MIC stood at 4 µg/mL (≈ 9.45 µM).
On the same count and under the same terms, to `NC(=O)c1c(F)ccc(OC(c2cccnc2)c2nc(-c3ccc(Cl)cc3)c(Br)o2)c1F` (racemic) belongs 4 µg/mL (≈ 7.68 µM); to `NC(=O)c1c(F)ccc(OCc2nc(-c3ccc(OC(F)(F)F)cc3)c(I)o2)c1F`, 0.06 µg/mL (≈ 0.111 µM).
Same read-out and setting: the value for `COc1oc(COc2ccc(F)c(C(N)=O)c2F)nc1-c1ccc(Cl)cc1` was 0.5 µg/mL (≈ 1.27 µM).
On the same count and under the same terms, the value for `NC(=O)c1c(F)ccc(OCc2nc(-c3ccc(OC(F)(F)F)cc3)c(Br)o2)c1F` was 0.03 µg/mL (≈ 0.0608 µM); that for `CCOc1oc(COc2ccc(F)c(C(N)=O)c2F)nc1-c1ccc(Cl)cc1` was 0.03 µg/mL (≈ 0.0734 µM).
With `NC(=O)c1c(F)ccc(OCc2nc(-c3ccc(O)cc3)co2)c1F`, the MIC was 8 µg/mL (≈ 23.1 µM).
Same read-out and setting: the value for `NC(=O)c1c(F)ccc(OC(CCO)c2nc(-c3ccc(C(F)(F)F)cc3)c(Br)o2)c1F` (racemic) was 0.5 µg/mL (≈ 0.959 µM); that for `COc1ccc(-c2coc(COc3ccc(F)c(C(N)=O)c3F)n2)cc1` was 2 µg/mL (≈ 5.55 µM).
On the same count and under the same terms, to `CN(C)CCC(Oc1ccc(F)c(C(N)=O)c1F)c1nc(-c2ccc(C(F)(F)F)cc2)c(Br)o1` (racemic) belongs 16 µg/mL (≈ 29.2 µM).

Another assay deals with Staphylococcus aureus. Nature of the assay: Antibacterial activity against Staphylococcus aureus ATCC 29213 by broth microdilution method. The format is functional. In short, it runs like this:
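Broth microdilution MIC per CLSI guidelines against S. aureus ATCC 29213; MIC in µg/mL.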
`Cc1nnc(CC(Oc2ccc(F)c(C(N)=O)c2F)c2nc(-c3ccc(C(F)(F)F)cc3)c(Br)o2)o1` (racemic) displayed an MIC of 8 µg/mL (≈ 14 µM).
As for `CC(C)(Oc1ccc(F)c(C(N)=O)c1F)c1nc(-c2ccc(Cl)cc2)c(Br)o1`, the MIC is over 64 µg/mL.
Same read-out and setting: to `COc1ccc(-c2nc(COc3ccc(F)c(C(N)=O)c3F)oc2-c2cncs2)cc1` belongs 2 µg/mL (≈ 4.51 µM).
Same read-out and setting: to `NC(=O)c1c(F)ccc(OC(CO)c2nc(-c3ccc(Cl)cc3)c(Br)o2)c1F` (racemic) belongs 0.25 µg/mL (≈ 0.528 µM); to `CCC(Oc1ccc(F)c(C(N)=O)c1F)c1nc(-c2ccc(Cl)cc2)c(Br)o1` (racemic), 2 µg/mL (≈ 4.24 µM); to `NC(=O)c1c(F)ccc(OCc2nc(-c3ccc(Cl)cc3)c(Br)o2)c1F`, 0.06 µg/mL (≈ 0.135 µM).
Same read-out and setting: the value for `NC(=O)c1c(F)ccc(OCc2nc(-c3ccccc3)co2)c1F` was 16 µg/mL (≈ 48.4 µM); that for `COc1ccc(-c2nc(COc3ccc(F)c(C(N)=O)c3F)oc2-c2ccccc2)cc1` was 0.12 µg/mL (≈ 0.275 µM); that for `NC(=O)c1c(F)ccc(OCc2nc(-c3ccc(Cl)cc3)c([N+](=O)[O-])o2)c1F` was over 64 µg/mL.
Regarding `NC(=O)c1c(F)ccc(O[C@H](CO)c2nc(-c3ccc(C(F)(F)F)cc3)c(Br)o2)c1F`, the MIC was 0.12 µg/mL (≈ 0.237 µM).
On the same count and under the same terms, the value for `NC(=O)c1c(F)ccc(OCc2nc(-c3ccc(OC(F)(F)F)cc3)c(C(F)(F)F)o2)c1F` was 0.5 µg/mL (≈ 1.04 µM).
Same read-out and setting: to `COc1ccc(-c2nc(COc3ccc(F)c(C(N)=O)c3F)oc2C2CC2)cc1` belongs 0.12 µg/mL (≈ 0.3 µM).
Still for that read-out and setting: the value for `NC(=O)c1c(F)ccc(OCc2nc(-c3ccc(Cl)cc3)c(CO)o2)c1F` was 8 µg/mL (≈ 20.3 µM).
Turning to `N#Cc1oc(COc2ccc(F)c(C(N)=O)c2F)nc1-c1ccc(C(F)(F)F)cc1`, the MIC is 2 µg/mL (≈ 4.72 µM).
On the same count and under the same terms, the value for `NC(=O)c1c(F)ccc(OC(c2cccnc2)c2nc(-c3ccc(Cl)cc3)c(Br)o2)c1F` (racemic) was 4 µg/mL (≈ 7.68 µM).
Turning to `NC(=O)c1c(F)ccc(OCc2nc(-c3ccc(OC(F)(F)F)cc3)c(I)o2)c1F`, the MIC was 0.06 µg/mL (≈ 0.111 µM).
Take `COc1oc(COc2ccc(F)c(C(N)=O)c2F)nc1-c1ccc(Cl)cc1`: the MIC amounted to 0.5 µg/mL (≈ 1.27 µM).
Still for that read-out and setting: the value for `NC(=O)c1c(F)ccc(OCc2nc(-c3ccc(OC(F)(F)F)cc3)c(Br)o2)c1F` was 0.06 µg/mL (≈ 0.122 µM).
Still for that read-out and setting: the value for `CCOc1oc(COc2ccc(F)c(C(N)=O)c2F)nc1-c1ccc(Cl)cc1` was 0.06 µg/mL (≈ 0.147 µM); that for `NC(=O)c1c(F)ccc(OCc2nc(-c3ccc(O)cc3)co2)c1F` was 8 µg/mL (≈ 23.1 µM).
The same measure, in the same setting: to `NC(=O)c1c(F)ccc(OC(CCO)c2nc(-c3ccc(C(F)(F)F)cc3)c(Br)o2)c1F` (racemic) belongs 0.5 µg/mL (≈ 0.959 µM).
On to `COc1ccc(-c2coc(COc3ccc(F)c(C(N)=O)c3F)n2)cc1`, for which the MIC stood at 2 µg/mL (≈ 5.55 µM).
Same read-out and setting: the value for `CN(C)CCC(Oc1ccc(F)c(C(N)=O)c1F)c1nc(-c2ccc(C(F)(F)F)cc2)c(Br)o1` (racemic) was 8 µg/mL (≈ 14.6 µM).
